Assay results from ChEMBL document CHEMBL4480399, “Identification of a Benzimidazolecarboxylic Acid Derivative (BAY 1316957) as a Potent and Selective Human Prostaglandin E2 Receptor Subtype 4 (hEP4-R) Antagonist for the Treatment of Endometriosis” (J Med Chem, 2019).
Converted amounts (≈) assume the structure as drawn. The source made the active and inactive calls.

Key:
Rattus norvegicus = experiment: Antinociceptive activity in Sprague-Dawley rat model of dmPGE2-induced pain behavior assessed as increase in paw withdrawal thresholds at 5 mg/kg, po pretreated 60 mins before dmPGE2 addition and measured after 30 mins post dmPGE2 injection; type: functional, organism-based
How it was run: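 Male Sprague-Dawley rats, 220–265 g. Compound suspended in 0.5% CMC and given orally; vehicle controls. At 60 min, 10 µg dmPGE2 in PBS injected into the plantar surface of the left hind paw. Electronic von Frey thresholds taken 30 min later, mean of 3 per paw, against day −1 baseline. Mean ±SD; Grubbs outlier test; 1-way ANOVA with Dunnett's test.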

[1] = target: Prostaglandin E2 receptor EP4 subtype (Homo sapiens, UniProt P35408); experiment: Antagonist activity at human EP4R assessed as inhibition of agonist-induced cAMP production by fluorescent cAMP tracer cAMP-d2 based FRET assay; type: functional
Prostaglandin E2 receptor EP4 subtype (Homo sapiens, UniProt P35408), sequence (P35408 whole entry): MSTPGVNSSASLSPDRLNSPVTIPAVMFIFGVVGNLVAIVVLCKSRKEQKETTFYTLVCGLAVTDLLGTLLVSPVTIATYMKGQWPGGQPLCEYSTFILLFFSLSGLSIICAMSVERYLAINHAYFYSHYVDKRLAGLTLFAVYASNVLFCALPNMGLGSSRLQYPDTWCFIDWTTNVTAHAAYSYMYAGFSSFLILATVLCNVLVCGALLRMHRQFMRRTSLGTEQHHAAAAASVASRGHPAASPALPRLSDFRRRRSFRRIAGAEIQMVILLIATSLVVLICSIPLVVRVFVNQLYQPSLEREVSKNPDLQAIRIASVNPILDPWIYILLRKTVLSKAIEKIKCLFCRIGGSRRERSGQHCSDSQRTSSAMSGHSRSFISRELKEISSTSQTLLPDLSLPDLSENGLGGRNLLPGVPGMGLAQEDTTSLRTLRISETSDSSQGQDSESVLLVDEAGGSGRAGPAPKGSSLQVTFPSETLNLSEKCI

[2] = Apparent permeability from apical to basolateral side in human Caco2 cells at 2 uM after 2 hrs by LC/MS/MS analysis; type: ADME, cell-based; details: Caco-2
How it was run: (§1)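 Caco-2 cells seeded at 4.5 x 10^4 per well on 0.4 µm inserts and grown 15 days. Assay in FCS-free Hepes-carbonate buffer pH 7.2, with TEER checked. Compound at 2 µM final added apically or basolaterally; both sides sampled before and after 2 h at 37 °C. Papp from peak areas; efflux ratio = Papp B-A / Papp A-B; recovery calculated.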

[3] = Efflux ratio of apparent permeability in human Caco2 cells at 2 uM after 2 hrs by LC/MS/MS analysis; type: ADME, cell-based; details: Caco-2; how it was run: as §1
[4] = Intrinsic clearance in Han Wistar rat hepatocytes assessed as blood clearance at 1 uM after 90 mins by LC-MS/MS analysis; type: ADME, cell-based, Hepatocyte
How it was run: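 Rat hepatocytes isolated with a Percoll gradient, viability by trypan blue; 1.0 × 10^6 viable cells/mL in WME + 5% FCS, compound at 1 µM, shaken at 580 rpm. Sampled 2–90 min into cold methanol; LC-MS/MS.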

[5] = target: Prostaglandin E2 receptor EP4 subtype (Mus musculus, UniProt P32240); experiment: Antagonist activity at mouse EP4R assessed as inhibition of agonist-induced cAMP production by fluorescent cAMP tracer cAMP-d2 based FRET assay; type: functional
Prostaglandin E2 receptor EP4 subtype (Mus musculus, UniProt P32240), sequence (P32240 whole entry): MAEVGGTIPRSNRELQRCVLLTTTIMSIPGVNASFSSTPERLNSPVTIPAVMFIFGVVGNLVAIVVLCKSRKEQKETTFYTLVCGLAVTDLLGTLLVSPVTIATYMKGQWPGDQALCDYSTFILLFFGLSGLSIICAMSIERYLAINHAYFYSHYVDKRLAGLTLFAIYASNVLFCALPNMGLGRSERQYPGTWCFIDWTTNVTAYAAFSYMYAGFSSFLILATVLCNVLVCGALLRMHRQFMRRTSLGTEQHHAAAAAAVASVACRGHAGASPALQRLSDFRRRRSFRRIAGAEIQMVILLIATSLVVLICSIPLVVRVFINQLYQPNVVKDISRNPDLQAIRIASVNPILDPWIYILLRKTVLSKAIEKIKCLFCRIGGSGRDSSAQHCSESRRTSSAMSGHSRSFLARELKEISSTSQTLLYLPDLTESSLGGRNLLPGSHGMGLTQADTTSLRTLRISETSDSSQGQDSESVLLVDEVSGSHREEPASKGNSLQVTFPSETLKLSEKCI

[6] = Lipophilicity, log D of the compound at pH 7.4; type: physicochemical; details: buffer
[7] = Kinetic solubility of the compound; type: physicochemical; details: read-out: Kinetic_solubility
[8] = target: T1, UDP-glucuronosyltransferase 1A1 (Homo sapiens, UniProt P22309); experiment: Drug metabolism in human hepatocytes assessed as UGT1A1-mediated acylglucuronide metabolite formation at 10 uM after 4 hrs by HPLC-UV and mass spectrometric analysis; type: ADME, cell-based
T1 sequence (P22309 whole entry): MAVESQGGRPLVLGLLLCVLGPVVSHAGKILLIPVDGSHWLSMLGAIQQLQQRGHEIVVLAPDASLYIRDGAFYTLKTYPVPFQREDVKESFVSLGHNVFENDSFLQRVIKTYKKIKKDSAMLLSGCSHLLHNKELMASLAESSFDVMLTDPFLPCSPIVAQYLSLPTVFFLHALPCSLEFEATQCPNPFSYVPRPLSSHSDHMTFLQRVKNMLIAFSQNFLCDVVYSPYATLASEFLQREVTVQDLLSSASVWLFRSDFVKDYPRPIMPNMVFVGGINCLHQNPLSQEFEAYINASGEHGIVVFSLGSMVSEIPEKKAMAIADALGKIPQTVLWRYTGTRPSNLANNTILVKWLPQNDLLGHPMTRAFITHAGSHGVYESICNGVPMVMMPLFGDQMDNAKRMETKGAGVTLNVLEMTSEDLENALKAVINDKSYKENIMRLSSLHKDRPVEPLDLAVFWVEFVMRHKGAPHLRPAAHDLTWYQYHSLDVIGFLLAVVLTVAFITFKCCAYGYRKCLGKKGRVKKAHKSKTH

[9] = target: T2, UDP-glucuronosyltransferase 1A1 (Rattus norvegicus, UniProt Q64550); experiment: Drug metabolism in rat hepatocytes assessed as UGT1A1-mediated acylglucuronide metabolite formation at 10 uM after 4 hrs by HPLC-UV and mass spectrometric analysis; type: ADME, cell-based
T2 sequence (Q64550 whole entry): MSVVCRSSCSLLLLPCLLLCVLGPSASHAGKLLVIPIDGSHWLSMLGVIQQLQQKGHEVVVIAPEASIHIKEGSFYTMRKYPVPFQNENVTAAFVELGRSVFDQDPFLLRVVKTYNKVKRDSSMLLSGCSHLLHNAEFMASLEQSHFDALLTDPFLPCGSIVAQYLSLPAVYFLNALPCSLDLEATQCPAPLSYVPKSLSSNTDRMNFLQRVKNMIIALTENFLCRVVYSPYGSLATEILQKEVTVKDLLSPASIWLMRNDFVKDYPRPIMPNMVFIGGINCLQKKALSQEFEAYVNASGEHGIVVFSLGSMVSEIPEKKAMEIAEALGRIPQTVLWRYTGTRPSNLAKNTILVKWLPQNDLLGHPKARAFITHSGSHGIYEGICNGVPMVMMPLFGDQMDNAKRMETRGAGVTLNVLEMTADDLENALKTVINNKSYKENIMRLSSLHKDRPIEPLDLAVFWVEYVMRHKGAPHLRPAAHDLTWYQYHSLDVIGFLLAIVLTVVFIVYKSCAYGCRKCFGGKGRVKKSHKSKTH

[10] = Half life in Wistar rat at 1 mg/kg, iv by LC-MS/MS analysis; type: ADME, organism-based; details: in vivo
How it was run: (§2)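 Male Wistar rats dosed iv (0.3–1 mg/kg) or intragastrically (0.5–10 mg/kg) as solutions with solubilizers such as PEG400; cassette dosing of up to 3 compounds in some studies. Jugular blood taken 2 min to 24 h into Li-heparin tubes. Plasma precipitated with acetonitrile and run by LC-MS/MS. Non-compartmental PK analysis.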

[11] = Dose normalized AUC in Wistar rat at 1 mg/kg, po by LC-MS/MS analysis; type: ADME, organism-based; details: in vivo; how it was run: as §2
[12] = Blood clearance in Wistar rat at 1 mg/kg, iv by LC-MS/MS analysis; type: ADME, organism-based; details: whole blood; how it was run: as §2
[13] = Volume of distribution at steady state in Wistar rat at 1 mg/kg, iv by LC-MS/MS analysis; type: ADME, organism-based; details: in vivo, read-out: Vdss; how it was run: as §2
[14] = Blood clearance in Wistar rat at 1 mg/kg, po by LC-MS/MS analysis; type: ADME, organism-based; details: whole blood; how it was run: as §2
[15] = Volume of distribution at steady state in Wistar rat at 1 mg/kg, po by LC-MS/MS analysis; type: ADME, organism-based; details: in vivo; how it was run: as §2
[16] = Oral bioavailability in Wistar rat at 1 mg/kg by LC-MS/MS analysis; type: ADME, organism-based; details: in vivo; how it was run: as §2
[17] = Kinetic solubility of the compound at pH 6.5; type: physicochemical; details: buffer, read-out: Kinetic_solubility

CCn1c2ccc(C)cc2c2cc(-c3nc4c(C)c(C(=O)O)ccc4n3CCOC)ccc21
Activity (Rattus norvegicus): Active

CCn1c2ccccc2c2cc(-c3nc4cc(C(=O)O)ccc4n3CC3CCO3)ccc21 (stereo not drawn)
IC50 [1]: 51.5 nM

CCn1c2ccccc2c2cc(-c3nc4cc(-c5noc(=O)[nH]5)ccc4n3CCOC)ccc21
IC50 [1]: 6.1 nM
Papp A→B at 2 h, 2 µM [2]: 2.63 ×10⁻⁶ cm/s
efflux ratio at 2 h, 2 µM [3]: 3.3
CLhep predicted at […], 1 µM [4]: 11.7 mL/min/kg

CCn1c2ccccc2c2cc(-c3nc4cc(-c5nnn[nH]5)ccc4n3CCOC)ccc21
IC50 [1]: 6.8 nM

CCn1c2ccccc2c2cc(-c3nc4cc(C(=O)O)ccc4n3CC3CC3)ccc21
IC50 [1]: 12.8 nM
IC50 [5]: 113 nM
logD [6]: 3
solubility kinetic [7]: 3.2 µg/mL (≈ 7.81 µM)

CCn1c2ccc(-c3nc4c(C)c(C(=O)O)ccc4n3CCOC)cc2c2cccc(C)c21
IC50 [1]: 4.2 nM

CCn1c2ccc(-c3nc4c(C)c(C(=O)O)ccc4n3CCOC)cc2c2c(Cl)cccc21
IC50 [1]: 65.5 nM

CCn1c2ccccc2c2cc(-c3nc4cc(C(=O)O)c(Cl)cc4n3CCOC)ccc21
IC50 [1]: 751 nM

CCn1c2ccccc2c2cc(-c3nc4cc(C(=O)O)ccc4n3C)ccc21
IC50 [1]: 166 nM

CCn1c2ccccc2c2cc(-c3nc4cc(C(=O)NC)ccc4n3CC3CC3)ccc21
IC50 [1]: 286 nM
logD [6]: 4.1
solubility kinetic [7]: < 0.1 µg/mL

CCn1c2ccccc2c2cc(-c3nc4cc(S(=O)(=O)O)ccc4n3CCOC)ccc21
IC50 [1]: 222 nM

CCn1c2ccc(-c3nc4c(C)c(C(=O)O)ccc4n3CCOC)cc2c2c(C)cccc21
IC50 [1]: 54.6 nM

Cn1c2ccccc2c2cc(-c3nc4cc(C(=O)O)ccc4n3CC3CC3)ccc21
IC50 [1]: 34.2 nM

CCn1c2ccccc2c2cc(-c3nc4cc(C(=O)NS(=O)(=O)N(C)C)ccc4n3CCOC)ccc21
IC50 [1]: 148 nM

CCn1c2ccccc2c2cc(-c3nc4c(F)c(C(=O)O)ccc4n3CCOC)ccc21
IC50 [1]: 4.3 nM

CCn1c2ccccc2c2cc(-c3nc4cc(C(=O)NS(C)(=O)=O)ccc4n3CCOC)ccc21
CLhep predicted at […], 1 µM [4]: 26.7 mL/min/kg

CCn1c2ccc(Cl)cc2c2cc(-c3nc4c(C)c(C(=O)O)ccc4n3CCOC)ccc21
IC50 [1]: 4.4 nM
Papp A→B at 2 h, 2 µM [2]: 20.8 ×10⁻⁶ cm/s
efflux ratio at 2 h, 2 µM [3]: 0.5
CLhep predicted at […], 1 µM [4]: 10 mL/min/kg

CCn1c2ccccc2c2cc(-c3nc4cc(C(=O)O)ccc4n3CCOC)ccc21
IC50 [1]: 4.7 nM
IC50 [5]: 81 nM

CCn1c2ccc(OC(F)(F)F)cc2c2cc(-c3nc4c(C)c(C(=O)O)ccc4n3CCOC)ccc21
IC50 [1]: 366 nM

CCn1c2ccccc2c2cc(-c3nc4cc(C(=O)O)ccc4n3-c3ccccc3)ccc21
IC50 [1]: 3120 nM

CCn1c2ccccc2c2cc(-c3nc4ccc(C(=O)O)cc4n3CCOC)ccc21
IC50 [1]: 1420 nM

CCn1c2ccccc2c2cc(-c3nc4cc(-c5n[nH]c(=O)o5)ccc4n3CCOC)ccc21
Papp A→B at 2 h, 2 µM [2]: 1.24 ×10⁻⁶ cm/s
efflux ratio at 2 h, 2 µM [3]: 0.9
CLhep predicted at […], 1 µM [4]: 30 mL/min/kg

CCn1c2ccc(-c3nc4c(C)c(C(=O)O)ccc4n3CCOC)cc2c2cc(C(F)(F)F)ccc21
IC50 [1]: 17.4 nM

CCn1c2ccccc2c2cc(-c3nc4cc(C(=O)O)c(F)cc4n3CCOC)ccc21
IC50 [1]: 34.6 nM

CCn1c2ccccc2c2cc(-c3nc4c(Cl)c(C(=O)O)ccc4n3CCOC)ccc21
IC50 [1]: 15.9 nM

CCn1c2ccccc2c2cc(-c3nc4c(C)c(C(=O)O)ccc4n3CCOC)ccc21
IC50 [1]: 24.7 nM
Papp A→B at 2 h, 2 µM [2]: 13.5 ×10⁻⁶ cm/s
efflux ratio at 2 h, 2 µM [3]: 1.1
Drug metabolism [8]: Metabolite_Detected
Drug metabolism [9]: Metabolite_Detected
half-life [10]: 294 min
AUC/dose [11]: 20 kg·h/L
clearance [12]: 1 mL/min/kg
Vd [13]: 0.36 L/kg
CL/F [14]: 1 mL/min/kg
Vdss [15]: 0.36 L/kg
bioavailability [16]: 92%
CLhep predicted at […], 1 µM [4]: 1.67 to 2.5 mL/min/kg
solubility kinetic [17]: 150 µg/mL (≈ 351 µM)
